{"data": "Experimental data from different studies", "target": "Dual specificity tyrosine-phosphorylation-regulated kinase 1B (DYRK1B, Homo sapiens, UniProt Q9Y463)", "technique": "competition with immobilised ligand", "note": "Lines come from different studies, so protocols differ."}
{"SMILES": "O=C(N[C@H]1CCCCC/C=C\\C2C[C@@]2(C(=O)O)NC(=O)[C@@H]2C[C@@H](Oc3ccncc3)CN2C1=O)OC1CCCC1 (stereo partly drawn)", "assay": "cell-free assay", "conditions": "1 µM", "remaining binding [%]": 46}
{"SMILES": "C[C@@H](c1ccc(-n2cnc3c(N)ncnc32)cc1)N1CCc2nn(C)c(Cc3ccccc3)c2C1=O", "assay": "binding", "conditions": "0.1 µM", "remaining binding [%]": 91}
{"SMILES": "Cc1cc(-n2nc(Cc3cc(F)cc(C(F)(F)F)c3)nc2C)ccc1C(N)=O", "assay": "cell-free assay", "conditions": "1 µM", "remaining binding [%]": 100}
{"SMILES": "Cc1cnc(Nc2ccc(C(=O)N3CCC(N4CCCC4)CC3)cc2)nc1-c1cc2ccccc2s1", "assay": "binding", "conditions": "1 µM", "remaining binding [%]": 43}
{"SMILES": "Cc1c[nH]c2nccc(Oc3c(F)cc(Nc4cc(Cl)nc(N)n4)cc3F)c12", "assay": "cell-free assay", "conditions": "0.1 µM", "remaining binding [%]": 100}
{"SMILES": "O=C(Nc1c[nH]nc1C(=O)NC1CCNCC1)c1cc(F)cc(F)c1", "assay": "binding", "conditions": "1 µM", "remaining binding [%]": 100}
{"SMILES": "COc1cnc(Nc2cccc(S(N)(=O)=O)c2)nc1N1CCN(c2ccccc2)C(=O)C1", "assay": "binding", "conditions": "1 µM", "remaining binding [%]": 91}
{"SMILES": "CN(CCCC(F)(F)F)c1nccc(-c2cnn3ncccc23)n1", "assay": "binding", "conditions": "1 µM", "remaining binding [%]": 39}
{"SMILES": "CCN1CCN(Cc2ccc(C(=O)Nc3ccc(C)c(Oc4ccc5c(c4)CC(=O)N5)c3)cc2C(F)(F)F)CC1", "assay": "binding", "conditions": "1 µM", "remaining binding [%]": 95}
{"SMILES": "COc1ncc2cc3ccccc3nc2c1C#N", "assay": "cell-free assay", "conditions": "5 µM", "remaining binding [%]": 81}
{"SMILES": "O=C(c1ccc(Nc2nccc(-c3cc4ccccc4s3)n2)cc1)N1CCC(N2CCCC2)CC1", "assay": "binding", "conditions": "1 µM", "remaining binding [%]": 99}
{"SMILES": "COc1ccc2c(c1)O[C@H](c1ccc(OC)c(OC)c1)C[C@@H]2NC(=O)C1(c2ccc3c(c2)OC(F)(F)O3)CC1", "assay": "cell-free assay", "conditions": "1 µM", "remaining binding [%]": 91}
{"SMILES": "C=CC(=O)N1CCC(C(=O)NCC(=O)N2CCN(c3nc(-c4cnc(N)nc4C(F)F)nc(N4CCOCC4)n3)CC2)CC1", "assay": "binding", "conditions": "1 µM", "remaining binding [%]": 98}
{"SMILES": "O=C(NCCCN1CCOCC1)c1ccc(Nc2nccc(-c3cc4ccccc4s3)n2)cc1", "assay": "binding", "conditions": "1 µM", "remaining binding [%]": 92}
{"SMILES": "CN(C)c1ncnc(-c2ccc3nc(Nc4cc(CN5CCN(C(=O)CC(F)(F)F)CC5)ccn4)[nH]c3c2)c1Cl", "assay": "cell-free assay", "conditions": "1 µM", "remaining binding [%]": 100}
